Assay results taken from ChEMBL document CHEMBL3797026, “Caatinga plants: Natural and semi-synthetic compounds potentially active against Trichomonas vaginalis” (Bioorg Med Chem Lett, 2016).
In brackets after ≈: the same amount, converted by molar mass. Activity calls are given as the source filed them. The calls are words filed in the database; no cut-off is given here.

Experiments:
Trichomonas vaginalis [1] = experiment: Antitrichomonal activity against metronidazole-sensitive Trichomonas vaginalis ATCC 30236 clinical isolate trophozoites assessed as parasite viability at 100 uM after 24 hrs by trypan blue dye based hemocytometry; type: functional
Procedure, shortened: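 Single-concentration screen at 100 µM with trophozoites at 1.0 × 10^5/mL. Incubation was 24 h at 37 °C in 5.0% CO2, with a 0.62% DMSO vehicle control and 100 µM metronidazole as positive control. Viable parasites were counted by hemocytometer using motility, normal morphology and 0.2% trypan blue exclusion, and reported as % of untreated. Three experiments were run in triplicate.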

Trichomonas vaginalis [2] = experiment: Antitrichomonal activity against metronidazole-resistant Trichomonas vaginalis TV-LACM2R clinical isolate trophozoites assessed as reduction in parasite viability at 15 uM after 24 hrs by trypan blue dye based hemocytometry; type: functional
Procedure, shortened: (§1)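 Trophozoites at 1.0 × 10^5/mL were incubated 24 h at 37 °C in 5.0% CO2. Viable parasites were counted by hemocytometer, judged by motility, normal morphology and exclusion of 0.2% trypan blue. Viability is expressed as a percentage of untreated parasites. Three independent parasite suspensions were each run in triplicate, reported as mean ± SD.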

Trichomonas vaginalis [3] = experiment: Antitrichomonal activity against metronidazole-resistant Trichomonas vaginalis TV-LACM2R clinical isolate trophozoites; type: functional
HeLa [4] = experiment: Cytotoxicity against human HeLa cells assessed as reduction in cell viability at 50 uM after 48 hrs by MTT assay; type: cell-based
Procedure, shortened: (§2)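 MTT assay: cells were grown in DMEM with 10% FBS at 37 °C in 5% CO2 and seeded at 3.0 × 10^4 or 1.0 × 10^4 cells/well overnight. Medium was replaced with fresh medium with or without 50 µM, with 0.2% Triton X-100 as positive control, for 24 or 48 h. MTT (0.5 mg/mL) was added for 1 h, formazan was dissolved in DMSO and read at 570 nm. Triplicates.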

Trichomonas vaginalis [5] = experiment: Antitrichomonal activity against metronidazole-sensitive Trichomonas vaginalis ATCC 30236 clinical isolate trophozoites assessed as decrease in parasite viability at 50 to 100 uM after 24 hrs by trypan blue dye based hemocytometry; type: functional, organism-based
Procedure, shortened: (§3)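 Trophozoites (1.0 × 10^5/mL) were cultured in TYM and exposed to a dilution series from 100 to 0.78 µM for 24 h. Viable counts were taken by hemocytometer with 0.2% trypan blue exclusion and compared with untreated parasites. To confirm the MIC, parasites were transferred to fresh TYM medium. Triplicates were run with three independent cultures.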

Trichomonas vaginalis [6] = experiment: Antitrichomonal activity against metronidazole-sensitive Trichomonas vaginalis ATCC 30236 clinical isolate trophozoites assessed as parasite shape disruption at 50 uM after 2 hrs by scanning electron microscopy; type: functional, organism-based
Procedure, shortened: (§4)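 Scanning EM: trophozoites (1.0 × 10^5/mL) were treated or not with 50 µM. They were fixed in 2.5% glutaraldehyde in 0.1 M sodium cacodylate pH 7.2, post-fixed in 1.0% OsO4 in the same buffer, and dehydrated in acetone. Untreated trophozoites served as control.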

[7] = Cytotoxicity against african green monkey Vero cells assessed as reduction in cell viability after 24 hrs by MTT assay; type: cell-based; details: chlorocebus sabaeus
Trichomonas vaginalis [8] = experiment: Antitrichomonal activity against metronidazole-sensitive Trichomonas vaginalis ATCC 30236 clinical isolate trophozoites assessed as parasite viability after 24 hrs by trypan blue dye based hemocytometry; type: functional, organism-based; details: ATCC 30236, 24 h; procedure, shortened: as §3
[9] = Selectivity index, ratio of CC50 for HMVII cells to IC50 for metronidazole-sensitive Trichomonas vaginalis ATCC 30236 clinical isolate trophozoites after 24 hrs; type: functional
Procedure, shortened: (§5)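 Selectivity index calculated as CC50 in the mammalian line (MTT, 24 or 48 h exposure) divided by the anti-T. vaginalis IC50.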

HeLa [10] = experiment: Cytotoxicity against human HeLa cells assessed as reduction in cell viability at 50 uM after 24 hrs by MTT assay; type: cell-based; procedure, shortened: as §2
[11] = Cytotoxicity against HMVII cells assessed as reduction in cell viability after 24 hrs by MTT assay; type: cell-based, HMV-2; details: human
[12] = Cytotoxicity against HMVII cells assessed as reduction in cell viability after 48 hrs by MTT assay; type: cell-based, HMV-2; details: human
Trichomonas vaginalis [13] = experiment: Antitrichomonal activity against metronidazole-sensitive Trichomonas vaginalis ATCC 30236 clinical isolate trophozoites assessed as parasite viability after 2 to 12 hrs by FDA/PI dye staining based flow cytometry; type: functional, organism-based
Procedure, shortened: (§6)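 Flow cytometry: parasites were exposed or not to 50 µM for 0, 2, 4, 6 and 12 h, then co-stained with FDA and PI (10 µg/mL each) for 20 min. FDA-retaining cells with intact membranes were scored viable and PI-positive cells nonviable. Three parasite suspensions were tested in triplicate.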

Trichomonas vaginalis [14] = experiment: Antitrichomonal activity against metronidazole-sensitive Trichomonas vaginalis ATCC 30236 clinical isolate trophozoites assessed as appearance of flagella at 50 uM after 2 hrs by scanning electron microscopic analysis; type: functional, organism-based; procedure, shortened: as §4
[15] = Selectivity index, ratio of CC50 for african green monkey Vero cells to IC50 for metronidazole-sensitive Trichomonas vaginalis ATCC 30236 clinical isolate trophozoites after 48 hrs; type: functional; procedure, shortened: as §5
Vero = experiment: Cytotoxicity against african green monkey Vero cells assessed as reduction in cell viability at 50 uM after 24 to 48 hrs by MTT assay; type: cell-based; details: chlorocebus sabaeus; procedure, shortened: as §2
Trichomonas vaginalis [16] = experiment: Antitrichomonal activity against metronidazole-sensitive Trichomonas vaginalis ATCC 30236 clinical isolate trophozoites assessed as undulating membrane at 50 uM after 2 hrs by scanning electron microscopic analysis; type: functional, organism-based; procedure, shortened: as §4
Trichomonas vaginalis [17] = experiment: Antitrichomonal activity against metronidazole-sensitive Trichomonas vaginalis ATCC 30236 clinical isolate trophozoites assessed as rounded parasite at 50 uM after 2 hrs by scanning electron microscopic analysis; type: functional, organism-based; procedure, shortened: as §4
[18] = Cytotoxicity against HMVII cells assessed as reduction in cell viability at 50 uM after 24 hrs by MTT assay; type: cell-based; details: human, hmv-2, 24 h; procedure, shortened: as §2
Trichomonas vaginalis [19] = experiment: Antitrichomonal activity against metronidazole-sensitive Trichomonas vaginalis ATCC 30236 clinical isolate trophozoites assessed as reduction of parasite viability after 2 hrs by FDA/PI dye staining based flow cytometry relative to control; type: functional; procedure, shortened: as §6
[20] = Cytotoxicity against african green monkey Vero cells assessed as reduction in cell viability after 48 hrs by MTT assay; type: cell-based; details: chlorocebus sabaeus
[21] = Selectivity index, ratio of CC50 for HMVII cells to IC50 for metronidazole-sensitive Trichomonas vaginalis ATCC 30236 clinical isolate trophozoites after 48 hrs; type: functional; procedure, shortened: as §5
Trichomonas vaginalis [22] = experiment: Antitrichomonal activity against metronidazole-sensitive Trichomonas vaginalis ATCC 30236 clinical isolate trophozoites assessed as inhibition of parasite growth at 50 uM after 12 to 24 hrs by hemocytometry; type: functional, organism-based
Procedure, shortened: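 Kinetic growth curve: trophozoites (1.0 × 10^5/mL) were incubated with or without 50 µM for 2, 4, 6, 12, 24, 48, 72 and 96 h. Parasites were counted by hemocytometer and expressed as trophozoites/mL relative to untreated controls.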

Trichomonas vaginalis [23] = experiment: Antitrichomonal activity against metronidazole-resistant Trichomonas vaginalis TV-LACM2R clinical isolate trophozoites assessed as reduction in parasite viability at 12.5 uM after 24 hrs by trypan blue dye based hemocytometry in presence of metronidazole; type: functional, organism-based; procedure, shortened: as §1
[24] = Selectivity index, ratio of CC50 for african green monkey Vero cells to IC50 for metronidazole-sensitive Trichomonas vaginalis ATCC 30236 clinical isolate trophozoites after 24 hrs; type: functional; procedure, shortened: as §5
[25] = Cytotoxicity against HMVII cells assessed as reduction in cell viability at 50 uM after 48 hrs by MTT assay; type: cell-based; details: human, hmv-2, 48 h; procedure, shortened: as §2
Trichomonas vaginalis [26] = experiment: Antitrichomonal activity against metronidazole-sensitive Trichomonas vaginalis ATCC 30236 clinical isolate trophozoites assessed as membrane projections and holes at 50 uM after 2 hrs by scanning microscopic analysis; type: functional, organism-based; procedure, shortened: as §4
Trichomonas vaginalis [27] = experiment: Antitrichomonal activity against metronidazole-resistant Trichomonas vaginalis TV-LACM2R clinical isolate trophozoites assessed as reduction in parasite viability at 12.5 uM after 24 hrs by trypan blue dye based hemocytometry; type: functional, organism-based; procedure, shortened: as §1

## CCCCCC(=O)O[C@H]1CC[C@]2(C)[C@H]3CC=C4[C@@H]5CC(C)(C)CC[C@]5(C)CC[C@@]4(C)[C@]3(C)CC[C@H]2C1(C)C
Trichomonas vaginalis [1]
  Activity: 62.8%

## C=C(C)[C@@H]1CC[C@]2(C)CC[C@]3(C)[C@H](CC[C@@H]4[C@@]5(C)CC[C@H](OC(=O)CCCCC)C(C)(C)[C@@H]5CC[C@]43C)[C@@H]12
Trichomonas vaginalis [1]
  Activity: 71.4%

## CCCCCC(=O)O[C@H]1CC[C@]2(C)[C@H]3CC=C4[C@@H]5[C@@H](C)[C@H](C)CC[C@]5(C)CC[C@@]4(C)[C@]3(C)CC[C@H]2C1(C)C
Trichomonas vaginalis [1]
  Activity: 56.2%

## C[C@H]1[C@H](C)CC[C@]2(C)CC[C@]3(C)C(=CC[C@@H]4[C@@]5(C)CC[C@H](O)C(C)(C)[C@@H]5CC[C@]43C)[C@H]12
Trichomonas vaginalis [1]
  Activity: 76.1%

## CC(=O)O[C@H]1CC[C@]2(C)[C@H]3CC=C4[C@@H]5[C@@H](C)[C@H](C)CC[C@]5(C)CC[C@@]4(C)[C@]3(C)CC[C@H]2C1(C)C
Trichomonas vaginalis [1]
  Activity: 56.4%

## C=C(C)[C@@H]1CC[C@]2(C)CC[C@]3(C)[C@H](CC[C@@H]4[C@@]5(C)CC[C@H](OC(C)=O)C(C)(C)[C@@H]5CC[C@]43C)[C@@H]12 [LUPENYL ACETATE]
Trichomonas vaginalis [1]
  Activity: 59.8%

## C=C(C)[C@@H]1CC[C@]2(C)CC[C@]3(C)[C@H](CC[C@@H]4[C@@]5(C)CC[C@H](O)C(C)(C)[C@@H]5CC[C@]43C)[C@@H]12 [LUPEOL]
Trichomonas vaginalis [1]
  Activity: 117.8%

## Cc1ncc([N+](=O)[O-])n1CCO [METRONIDAZOLE]
Trichomonas vaginalis [1]
  Activity: 0%
Trichomonas vaginalis [2]
  Activity: 80%
Trichomonas vaginalis [3]
  MIC: 73 µM (≈ 12.5 µg/mL)

## CC1(C)CC[C@]2(C(=O)O)CC[C@]3(C)C(=CC[C@@H]4[C@@]5(C)CC[C@H](O)C(C)(C)[C@@H]5CC[C@]43C)[C@@H]2C1 [OLEANOLIC_ACID]
Trichomonas vaginalis [1]
  Activity: 78.3%

## C[C@H]1[C@H](C)CC[C@]2(C(=O)O)CC[C@]3(C)C(=CC[C@@H]4[C@@]5(C)CC[C@H](O)C(C)(C)[C@@H]5CC[C@]43C)[C@H]12 [URSOLIC ACID]
HeLa [4]
  Activity: 90%
Trichomonas vaginalis [5]
  Activity: Active
Trichomonas vaginalis [6]
  Activity: Active
[7]
  CC50 at 24 h: 31.9 µM
Trichomonas vaginalis [8]
  IC50: 35.3 µM
  MIC: 50 µM (≈ 22.8 µg/mL)
Trichomonas vaginalis [1]
  Activity: 0%
[9]
  Ratio CC50/IC50: 4.13
HeLa [10]
  Activity: 50%
[11]
  CC50 at 24 h: 146 µM
[12]
  CC50 at 48 h: 69.5 µM
Trichomonas vaginalis [13]
  Activity: Active
Trichomonas vaginalis [14]
  Activity: Active
[15]
  Ratio CC50/IC50: 1.02
Vero
  Activity: 30%
Trichomonas vaginalis [16]
  Activity: Active
Trichomonas vaginalis [17]
  Activity: Active
[18]
  Activity: 60%
Trichomonas vaginalis [19]
  Activity: 98%
[20]
  CC50 at 48 h: 35.9 µM
[21]
  Ratio CC50/IC50: 1.97
Trichomonas vaginalis [22]
  growth inhibition (GI): Active
Trichomonas vaginalis [23]
  Activity: Active
[24]
  Ratio CC50/IC50: 0.9
[25]
  Activity: 90%
Trichomonas vaginalis [26]
  Activity: Active
Trichomonas vaginalis [27]
  Activity: Active

## CC(=O)O[C@H]1CC[C@]2(C)[C@H]3CC=C4[C@@H]5CC(C)(C)CC[C@]5(C)CC[C@@]4(C)[C@]3(C)CC[C@H]2C1(C)C [beta-AMYRIN ACETATE]
Trichomonas vaginalis [1]
  Activity: 54.5%

## CC1(C)CC[C@]2(C)CC[C@]3(C)C(=CC[C@@H]4[C@@]5(C)CC[C@H](O)C(C)(C)[C@@H]5CC[C@]43C)[C@@H]2C1 [beta-AMYRIN]
Trichomonas vaginalis [1]
  Activity: 84.3%
